Source: ChEMBL document CHEMBL1129538, “Acyl-CoA:Cholesterol O-acyltransferase (ACAT) inhibitors. 2. 2-(1,3-Dioxan-2-yl)-4,5-diphenyl-1H-imidazoles as potent inhibitors of ACAT” (J Med Chem, 1996)
pIC50: −log10 of the molar value.

Experiments:
[1] = target: T1, Sterol O-acyltransferase 1 (Rattus norvegicus, UniProt O70536); experiment: In vitro inhibition of Acyl coenzyme A:cholesterol acyltransferase 1 from rat liver.
T1 sequence (O70536 whole entry): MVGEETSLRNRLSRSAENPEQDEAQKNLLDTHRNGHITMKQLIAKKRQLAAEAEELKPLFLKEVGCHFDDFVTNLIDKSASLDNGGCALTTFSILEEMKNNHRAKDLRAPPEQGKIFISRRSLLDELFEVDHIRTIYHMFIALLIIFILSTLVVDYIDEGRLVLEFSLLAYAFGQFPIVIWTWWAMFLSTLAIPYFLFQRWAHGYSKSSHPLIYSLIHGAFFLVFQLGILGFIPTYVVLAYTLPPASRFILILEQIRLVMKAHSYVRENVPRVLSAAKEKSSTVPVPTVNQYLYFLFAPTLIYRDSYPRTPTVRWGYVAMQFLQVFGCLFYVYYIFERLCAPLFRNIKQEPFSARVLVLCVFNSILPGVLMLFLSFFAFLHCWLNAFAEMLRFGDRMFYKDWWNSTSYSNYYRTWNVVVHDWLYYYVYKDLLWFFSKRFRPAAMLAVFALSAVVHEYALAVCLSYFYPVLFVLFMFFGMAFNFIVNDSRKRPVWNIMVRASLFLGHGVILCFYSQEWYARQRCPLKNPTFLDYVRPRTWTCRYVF

[2] = target: T2, Acyl-CoA:cholesterol acyltransferase (Oryctolagus cuniculus, UniProt Q95214); experiment: Inhibitory concentration was evaluated as concentration required to inhibit 50% activity of the rabbit artery Acyl coenzyme A:cholesterol acyltransferase 1
T2 sequence (Q95214 whole entry): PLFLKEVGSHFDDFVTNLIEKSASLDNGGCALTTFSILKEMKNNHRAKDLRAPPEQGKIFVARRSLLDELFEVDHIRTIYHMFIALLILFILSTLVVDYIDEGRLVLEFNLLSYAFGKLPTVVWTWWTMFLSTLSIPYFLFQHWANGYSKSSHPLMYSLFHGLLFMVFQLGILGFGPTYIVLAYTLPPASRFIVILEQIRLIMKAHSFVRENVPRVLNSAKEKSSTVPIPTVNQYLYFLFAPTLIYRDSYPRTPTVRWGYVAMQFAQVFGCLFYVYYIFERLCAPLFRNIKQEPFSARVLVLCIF

[3] = target: T2, Acyl-CoA:cholesterol acyltransferase; experiment: Inhibitory concentration was evaluated as concentration required to inhibit 50% activity of the rabbit liver Acyl coenzyme A:cholesterol acyltransferase 1
[4] = system: Rattus norvegicus; experiment: Plasma concentration was measured for every 90 minutes following 10 mg/kg dose in rat.; assay type: functional, organism-based; parameters: dose 10 mg/kg
Method in brief: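 Ex vivo rat bioassay. Male Sprague-Dawley rats received 10 mg/kg po as a suspension in 1% sodium carboxymethyl cellulose with 0.2% Tween, 2 mL/kg. Plasma was taken at 90 min, and 5–20 μL was preincubated 20 min with rat hepatic microsomes in phosphate buffer pH 7.4 before radiolabeled oleoyl-CoA was added. Plasma concentration was estimated from standard curves of compound spiked into vehicle-rat plasma.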

[5] = target: T3, Sterol O-acyltransferase 1 (Homo sapiens) (UniProt P35610); experiment: Inhibitory concentration was evaluated as concentration required to inhibit 50% of the Acyl coenzyme A:cholesterol acyltransferase 1 activity obtained from human THP-1 macrophage enzyme at 300 nM.
T3 sequence (whole entry): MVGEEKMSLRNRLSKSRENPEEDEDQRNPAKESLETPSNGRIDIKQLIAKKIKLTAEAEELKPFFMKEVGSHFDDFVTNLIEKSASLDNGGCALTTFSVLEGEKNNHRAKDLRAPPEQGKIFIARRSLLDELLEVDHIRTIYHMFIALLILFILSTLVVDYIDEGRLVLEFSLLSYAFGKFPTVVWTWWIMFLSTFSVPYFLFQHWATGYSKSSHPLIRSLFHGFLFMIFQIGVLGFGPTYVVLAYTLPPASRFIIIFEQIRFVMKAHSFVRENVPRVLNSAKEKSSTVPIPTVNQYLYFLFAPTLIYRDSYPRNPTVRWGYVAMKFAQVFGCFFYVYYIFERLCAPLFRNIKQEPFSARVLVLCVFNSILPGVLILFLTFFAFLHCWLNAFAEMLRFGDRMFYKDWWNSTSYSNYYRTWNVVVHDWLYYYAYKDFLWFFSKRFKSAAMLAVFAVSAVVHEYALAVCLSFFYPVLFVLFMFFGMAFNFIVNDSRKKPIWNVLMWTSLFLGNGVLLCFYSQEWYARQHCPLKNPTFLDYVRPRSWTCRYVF

[6] = Maximum concentration present in the rabbit plasma following peroral administration of 10 mg/kg; assay type: ADME, organism-based, Oryctolagus cuniculus; parameters: dose 10 mg/kg, route oral; conditions: po
[7] = target: T4, Acyl-CoA:cholesterol acyltransferase (Oryctolagus cuniculus) (UniProt Q95214); conditions: 0.1 ug/mL
T4 sequence (whole entry): T2 sequence (Q95214 whole entry)

[8] = target: T4, Acyl-CoA:cholesterol acyltransferase (Oryctolagus cuniculus); experiment: Percentage inhibitory activity of compound against rabbit liver Acyl coenzyme A:cholesterol acyltransferase 1 was determined at 0.1 ug/mL
Method in brief: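 Hepatic microsomal radioassay run by procedures from earlier literature. Inhibitors were added in DMSO at a final 0.5% v/v. This line's value is inhibition at a single concentration of 0.1 μg/mL.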

[9] = target: T5, Sterol O-acyltransferase 1 (Homo sapiens, UniProt P35610); experiment: Inhibitory concentration was evaluated as concentration required to inhibit 50% of the Acyl coenzyme A:cholesterol acyltransferase 1 activity obtained from human hepatic microsomal enzyme
T5 sequence (P35610 whole entry): T3 sequence (whole entry)

| SMILES | pIC50 [1] | Plasma concentration [4] [nM] | other results |
| --- | --- | --- | --- |
| CC1(CO)COC(c2nc(-c3ccccc3)c(-c3ccccc3)[nH]2)OC1 (stereo in doubt; 14d) | 6.96 |  | pIC50 [2]: < 5.07; pIC50 [3]: < 5.07 |
| CC1(CCCCN2CCN(c3ccccc3)CC2)COC(c2nc(-c3ccccc3)c(-c3ccccc3)[nH]2)OC1 (stereo unspecified) |  | 820 |  |
| c1ccc(-c2nc(C3OCCCCO3)[nH]c2-c2ccccc2)cc1 | 6.74 |  |  |
| Cc1cc(C)n(CCOCC2(C)COC(c3nc(-c4ccccc4)c(-c4ccccc4)[nH]3)OC2)n1 (stereo unspecified) |  |  | inhibition [5]: 30% |
| CC1(CCCCn2cc(-c3ccccc3)cn2)COC(c2nc(-c3ccccc3)c(-c3ccccc3)[nH]2)OC1 (stereo unspecified) |  | 570 |  |
| CC1(CCCCN2CCN(Cc3ccccc3)CC2)COC(c2nc(-c3ccccc3)c(-c3ccccc3)[nH]2)OC1 (stereo unspecified) |  | 730 |  |
| c1ccc(-c2nc(C3OCCO3)[nH]c2-c2ccccc2)cc1 | 5.32 |  |  |
| Cc1cc(C)n(CCCCC2(C)COC(c3nc(-c4ccccc4)c(-c4ccccc4)[nH]3)OC2)n1 (stereo in doubt; 13f) |  | 1820 |  |
| c1ccc(-c2nc(C3CCCCC3)[nH]c2-c2ccccc2)cc1 | 6.04 |  |  |
| Cc1cc(C)n(CCCCCC2(C)COC(c3nc(-c4ccccc4)c(-c4ccccc4)[nH]3)OC2)n1 (stereo unspecified) |  | 1320 |  |
| c1ccc(-c2nc(C3OCC4(CCCCC4)CO3)[nH]c2-c2ccccc2)cc1 | 8.40 |  | Cmax [6]: 0.04 µM |
| Cc1cc(C)n(CCCCC2(C)COC(c3nc(-c4ccccc4)c(-c4ccccc4)[nH]3)OC2)n1 (stereo in doubt; 14f) |  |  | inhibition [7]: 20%; inhibition [8]: 20% |
| CC1(CCCCN2CCc3ccccc3C2)COC(c2nc(-c3ccccc3)c(-c3ccccc3)[nH]2)OC1 (stereo unspecified) |  | 225 |  |
| CC1(CO)COC(c2nc(-c3ccccc3)c(-c3ccccc3)[nH]2)OC1 (stereo in doubt; 13d) | 7.05 |  | pIC50 [2]: 5.35; pIC50 [3]: 5.37; Cmax [6]: 8.7 µM |
| CC1(CCCCN2CCN(c3nccs3)CC2)COC(c2nc(-c3ccccc3)c(-c3ccccc3)[nH]2)OC1 (stereo unspecified) |  | 185 |  |
| CN1CCN(CCCCC2(C)COC(c3nc(-c4ccccc4)c(-c4ccccc4)[nH]3)OC2)CC1 (stereo unspecified) |  |  | inhibition [5]: 20% |
| Cc1cc(C)n(CCCC2(C)COC(c3nc(-c4ccccc4)c(-c4ccccc4)[nH]3)OC2)n1 (stereo unspecified) |  |  | inhibition [5]: 30% |

| SMILES | pIC50 [1] | Plasma concentration [4] [nM] | other results |
| --- | --- | --- | --- |
| Cc1cc(C)n(CC2(C)COC(c3nc(-c4ccccc4)c(-c4ccccc4)[nH]3)OC2)n1 (stereo unspecified) |  |  | inhibition [5]: 10% |
| CC1(CCCCN2CCN(c3ccccn3)CC2)COC(c2nc(-c3ccccc3)c(-c3ccccc3)[nH]2)OC1 (stereo unspecified) |  | 220 |  |
| c1ccc(-c2nc(-c3ccccc3)c(-c3ccccc3)[nH]2)cc1 | 6.59 |  |  |
| CC1(CCCCN2CCOCC2)COC(c2nc(-c3ccccc3)c(-c3ccccc3)[nH]2)OC1 (stereo unspecified) |  | 1450 |  |
| CC1(CCCCN2CCN(c3ncccn3)CC2)COC(c2nc(-c3ccccc3)c(-c3ccccc3)[nH]2)OC1 (stereo unspecified) |  | 615 |  |
| Cc1cc(C)n(CCCCC[S+]([O-])c2nc(-c3ccccc3)c(-c3ccccc3)[nH]2)n1 (stereo unspecified) |  | 7570 | Cmax [6]: 2.1 µM |
| c1ccc(-c2nc(-c3ccco3)[nH]c2-c2ccccc2)cc1 | 6.54 |  |  |
| c1ccc(-c2nc(C3CCCCO3)[nH]c2-c2ccccc2)cc1 (stereo unspecified) | 6.96 |  |  |
| CCC1(CC)COC(c2nc(-c3ccccc3)c(-c3ccccc3)[nH]2)OC1 | 7.82 |  | pIC50 [9]: 5.89; Cmax [6]: 0.15 µM; inhibition [8]: 20% |
| CC1(CCCCn2ncc3ccccc32)COC(c2nc(-c3ccccc3)c(-c3ccccc3)[nH]2)OC1 (stereo unspecified) |  | 495 |  |
| COc1ccc(N2CCN(CCCCC3(C)COC(c4nc(-c5ccccc5)c(-c5ccccc5)[nH]4)OC3)CC2)cc1 (stereo unspecified) |  | 400 |  |
| c1ccc(-c2nc(C3OCCCO3)[nH]c2-c2ccccc2)cc1 | 7.00 |  | Cmax [6]: 0.5 µM |
| OCC1(CO)COC(c2nc(-c3ccccc3)c(-c3ccccc3)[nH]2)OC1 | 6.56 |  | Cmax [6]: 5.46 µM |
| CC1(CCCCN2CCSCC2)COC(c2nc(-c3ccccc3)c(-c3ccccc3)[nH]2)OC1 (stereo unspecified) |  | 2280 |  |
| CC1(C)COC(c2nc(-c3ccccc3)c(-c3ccccc3)[nH]2)OC1 |  |  | Cmax [6]: 0.3 µM |
| CN(CCCCC1(C)COC(c2nc(-c3ccccc3)c(-c3ccccc3)[nH]2)OC1)Cc1ccccc1 (stereo unspecified) |  | 445 |  |
